A selection follows.
Apaf-1 act – activates human Apaf-1 apoptosome | hit rate 0.31% among 330,000 | activity change, negative = activation, % at 20 µM | Apaf-1 apoptosome caspase-3 activation, DEVD-Rh110 fluorescence; active compounds read low;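 active means activity change at or below -40% at 20 µM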
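Schedule: 30 min preincubation, 50 min reaction, room temperature / System: biochemical Apaf-1 apoptosome reconstitution / Medium: 20 mM HEPES pH 7.5 with CHAPS, BSA / Evaluation: Caspase-3 cleavage activity downstream of Apaf-1 activation / Detection: Caspase-3-released Rh110 fluorescence, 540 nm emission, 480 nm excitation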
Rh110 act interf – counter-screen for Apaf-1 activators: fluorescence interference. shares compounds with Apaf-1 act. 980 tested, under 10 active. Rh110 fluorescence interference, quenched caspase reaction, Ex480/Em540. fluorescence interference (activity change), % at 20 µM, hits read low;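 active means mean activity change at or below -40% when tested at 20 µM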
Apaf-1 act conf2 – confirmation of human Apaf-1 activators | shares compounds with Apaf-1 act | reconstituted apoptosome caspase-3 activity, DEVD-Rh110 fluorescence; active compounds read low | activity change, negative = activation, % at 20 µM | hit rate 5% among 980 | AID 504617;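 active means mean activity change at or below -40%, meaning activation of 40% or more, at 20 µM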
An asterisk follows results filed as active; . = no result given.

SMILES	Apaf-1 act	Rh110 act interf	Apaf-1 act conf2
Cc1noc(C)c1C(=O)Nc1ccc(F)cc1F	-71*	16	11
Cc1ccc(-n2nc3c(c2NC(=O)c2ccco2)CS(=O)(=O)C3)cc1C	-391*	-9	8
CC(NC(=O)C1CCN(C(=O)c2cccs2)CC1)c1ccc(S(N)(=O)=O)cc1 (stereo not drawn)	62	.	.
Cn1c2ccccc2c(=O)n2c(=O)c3ccccc3cc12	98	.	.
Cc1nc(SCc2ccccc2)c2oc3ccccc3c2n1	-159*	16	13
CCOC(=O)CNC(=O)C1c2ccccc2C(=O)N(c2ccc(OC)cc2)C1c1ccc(OC)cc1 (stereo not drawn)	-42*	0	12
C#CCOCCOCCOCCNc1nc(N2CCN(C(=O)CCCCCCCCCCNC(=O)[C@@H](CCSC)n3cc(CCO)nn3)CC2)nc(N2CCN(C(=O)CCCCCCCCCCNC(=O)[C@H]([C@@H](C)CC)n3cc(CCCCN=C(N)N)nn3)CC2)n1	64	.	.
OC(CNc1ccccc1)COc1ccc(OCC(O)CNc2ccccc2)cc1 (stereo not drawn)	-141*	3	5
COc1ccc([N+](=O)[O-])cc1NC1C2CC3CC(C2)CC1C3 (stereo not drawn)	-522*	9	12
COc1ccc(NS(=O)(=O)c2cc(C(=O)N3CCC3)ccc2C)cc1	48	.	.
CCOC(=O)N1CCN(C2=C(NS(=O)(=O)c3ccc(NC(C)=O)cc3)C(=O)c3ccccc3C2=O)CC1	83	.	.
O=C(NCCO)c1ccc2nc(-c3ccco3)c(-c3ccco3)nc2c1	78	.	.
Clc1ccc(C2=Nn3c(nnc3-c3n[nH]c4c3CCC4)SC2)cc1Cl	43	.	.
C#CCOCCOCCOCCNc1nc(N2CCN(C(=O)CCCCCCCCCCNC(=O)[C@H](CCCCN)n3cc(C[C@@H](C)CC)nn3)CC2)nc(N2CCN(C(=O)CCCCCCCCCCNC(=O)[C@@H]([C@H](C)O)n3cc(C)nn3)CC2)n1	58	.	.
CC(C(=O)NC(=O)NC1CCCCC1)N(C)CC(=O)Nc1ccc(F)c(F)c1F (stereo not drawn)	46	.	.
O=C1CSC(c2cccnc2)N1CC1CC1 (stereo not drawn)	-112*	1	13
CCCCNC(=O)C(C)N(CCN(C)C)C(=O)CCCN1C(=O)NC(c2ccc([N+](=O)[O-])cc2)C(C(=O)OCc2ccccc2)=C1C (stereo not drawn)	45	.	.
O=C(NCc1ccccc1)c1ccc2nc(-c3ccco3)c(-c3ccco3)nc2c1	65	.	.
Cc1cc(C(=O)OCC(=O)NC(=O)c2cccn2C)c2ccccc2n1	-127*	9	14
Cc1ccc(S(=O)(=O)N(C)C)cc1NC(=S)Nc1cccc2ccccc12	93	.	.
Cc1ccc(-n2nc3ccc(N)cc3n2)cc1	82	.	.
COCCOc1cc(NCc2ccccc2)c2ncn(C(C)C)c2c1	68	.	.
O=C(NC(=S)Nc1ccc(CN2CCCCC2)cc1)c1cccc(OCc2ccccc2)c1	43	.	.
O=c1cc(-c2cc3ccccc3o2)c2cc(O)ccc2o1	-234*	11	18
COc1ccc(CN(C)C(=O)Cc2ccc(OC)c(S(=O)(=O)N3CCOCC3)c2)cc1OC	60	.	.
SMILES	Apaf-1 act	Rh110 act interf	Apaf-1 act conf2
NC1=NC(c2ccc(Cl)cc2)C(C(=O)c2ccccc2)N1 (stereo not drawn)	-470*	3	15
Cc1ccc(-c2nn3c(C)nnc3c3ccccc23)cc1S(=O)(=O)NC(C)c1ccccc1 (stereo not drawn)	57	.	.
Cc1[nH]n(-c2ccccc2)c(=O)c1/C=N\NC(=O)C1COc2ccccc2O1 (stereo not drawn)	54	.	.
O=C(O)CC(C(=O)O)N1C(=O)/C(=C/C=C/c2ccco2)SC1=S (stereo not drawn)	85	.	.
CC(=O)[C@@H]1[C@@H]2C(=O)N(C3CCCCC3)C(=O)[C@@H]2C2c3ccccc3C=CN21 (stereo partly drawn)	84	.	.
Nc1ccc(C(=O)O)c(O)c1	-8	.	.
O=C(O)C1CCCN(S(=O)(=O)c2ccc(-c3ccc(=O)[nH]n3)s2)C1 (stereo not drawn)	-350*	-5	10
COc1ccc2c(c1)c1ccc3c(c1n2C)C(=O)C=CC3=O	71	.	.
C#CCOCCOCCOCCNc1nc(N2CCN(C(=O)CCCCCCCCCCNC(=O)[C@H](CCCCN)n3cc(C)nn3)CC2)nc(N2CCN(C(=O)CCCCCCCCCCNC(=O)[C@@H]([C@H](C)O)n3cc(C)nn3)CC2)n1	54	.	.
Cc1ccc(C)c2[nH]c(=O)c(C(c3nnnn3Cc3ccccc3)N3CCc4ccccc4C3)cc12 (stereo not drawn)	67	.	.
CCCCCCCCCCCCCCCC[n+]1ccc(/C=N/O)cc1	80	.	.
O=C(c1ccc(S(=O)(=O)N2CCCC2)cc1)N(c1ccc(F)cc1)C1C=CS(=O)(=O)C1 (stereo not drawn)	-314*	3	11
COC(=O)c1nn(-c2ccc(OC)cc2)c(=O)cc1Sc1ccc(C)cc1	-333*	-4	12
Cc1[nH]n(-c2ccccc2)c(=O)c1C(c1ccc(O)c([N+](=O)[O-])c1)c1c(C)[nH]n(-c2ccccc2)c1=O	87	.	.
CCOC(=O)C1=NNC2C(=O)N(C3CCCCC3)C(=O)C12 (stereo not drawn)	-79*	-6	7
CC1(OC(=O)c2ccc(Cl)nc2)C(=O)C=C2C=C3CCCN3C=C2C1=O (stereo not drawn)	44	.	.
CN(Cc1ccccc1)C(=O)CN1C(=O)NC(C)(c2ccc(C(C)(C)C)cc2)C1=O (stereo not drawn)	42	.	.
S=C(Nc1ccc2nsnc2c1)N1CCCC1	98	.	.
O=c1cc(-c2cccc([N+](=O)[O-])c2)[nH][nH]1	68	.	.
C#CCOCCOCCOCCNc1nc(N2CCN(C(=O)[C@H](Cc3ccc(O)cc3)n3cc([C@@H](N)C(C)CC)nn3)CC2)nc(N2CCN(C(=O)[C@H](Cc3cc4ccccc4[nH]3)n3cc([C@@H](N)CC(C)C)nn3)CC2)n1 (stereo partly drawn)	47	.	.
COc1cc(/C=N/N=C2/C(=O)Nc3ccccc32)ccc1O	-445*	8	19
CN(C)CCCN(C(=O)c1ccc(S(=O)(=O)N2CCCC2)cc1)c1nc2ccc(Br)cc2s1	53	.	.
Cc1cccc(CN2C(=O)c3ccccc3Sc3ccc(C(=O)O)cc32)c1	-53*	10	13
CC[C@@H](C)[C@@H]1CN([C@@H](CN2CCC[C@H]2CN2C(N)=NC[C@H]2CC(C)C)C(C)C)C(=N)N1CCc1ccc(Cl)c(Cl)c1	63	.	.
CN1CCN(CC(=O)N2CCn3c4c(c5cc(C6CCCCC6)ccc53)CCCC42)CC1 (stereo not drawn)	58	.	.
SMILES	Apaf-1 act	Rh110 act interf	Apaf-1 act conf2
CS(=O)(=O)N(CC(=O)N1CCc2ccccc2C1)c1cccc(Br)c1	-258*	2	14
COc1ccc(Br)cc1C1CC(=O)N2CN(Cc3ccccc3)CSC2=C1C#N (stereo not drawn)	78	.	.
COc1ccc(CNC(=O)CNS(=O)(=O)c2ccc(Cl)cc2)cc1	-177*	7	14
N#CC1=C(N)C(C#N)(C#N)[C@H](c2ccoc2)[C@H]2CN(Cc3ccccc3)CC=C12	59	.	.
Cc1ccc(C)c(S(=O)(=O)C(C#N)c2nc3ccccc3nc2N2CCCC2)c1 (stereo not drawn)	87	.	.
c1cc2c3c(cccc3c1)C(N1CCCCC1)=N2	91	.	.
COc1ccc2cc(C(=O)Nc3ccc(Cl)cc3)sc(=O)c2c1OC	-46*	8	13
Cc1nn(Cc2ccc(F)cc2)c(Cl)c1/C=N/NC(=O)c1cccnc1	-49*	-2	10
Cc1ccc(OCCNC(=O)CCNS(=O)(=O)c2ccc(C)cc2)cc1	-605*	16	13
CCOC(=O)N1CCN(c2ccc([N+](=O)[O-])cc2)CC1	-142*	7	5
CC(Sc1ccc2ccccc2n1)C(=O)O (stereo not drawn)	6	.	.
Nc1c(C(=O)NCC2CCCO2)c2nc3ccccc3nc2n1-c1ccccc1 (stereo not drawn)	60	.	.
CCCc1ccc2oc(C(=O)NCCc3nc(C(=O)OCC)cs3)c(C)c2c1	41	.	.
COc1cccc2c3c(c(=O)[nH]c12)CCC(C)(C)O3	-63*	-9	10
CN(CC(=O)Nc1ccc(F)cc1)C(=O)C1CC(=O)N(Cc2ccccc2)C1 (stereo not drawn)	44	.	.
C=CCN(CC=C)Cc1c(O)ccc2c1oc(=O)c1ccccc12	47	.	.

Bioassay records (PubChem BioAssay)
